Holding throughout (assay type): ADME, organism-based, Macaca mulatta
A short description of data set [1]: Drug level in normal rhesus monkey pons assessed as standard uptake value at 81.2 MBq, iv after 8 mins by microPET. The conditions noted are these: in vivo.
Data set [2] is described as follows: Drug level in normal rhesus monkey parietal cortex assessed as standard uptake value at 81.2 MBq, iv after 2.5 mins by microPET. The conditions noted are these: in vivo.
A short description of data set [3]: Drug level in normal rhesus monkey parietal cortex assessed as standard uptake value at 81.2 MBq, iv after 6 mins by microPET. The conditions noted are these: in vivo, 0.1 h.
The nature of data set [4]: Drug level in normal rhesus monkey parietal cortex assessed as standard uptake value at 81.2 MBq, iv after 14 mins by microPET. The settings on record: in vivo.
A short description of data set [5]: Drug level in normal rhesus monkey parietal cortex assessed as standard uptake value at 81.2 MBq, iv after 42.5 mins by microPET. The conditions noted are these: in vivo.
Data set [6] can be described thus: Drug level in normal rhesus monkey white matter assessed as standard uptake value at 81.2 MBq, iv after 85 mins by microPET. The settings on record: in vivo.
Data set [7] can be described thus: Drug level in normal rhesus monkey thalamus assessed as standard uptake value at 81.2 MBq, iv after 12 mins by microPET. The conditions noted are these: in vivo, 0.2 h.
The nature of data set [8]: Drug level in normal rhesus monkey frontal cortex assessed as standard uptake value at 81.2 MBq, iv after 57.5 mins by microPET. The conditions noted are these: in vivo.
Data set [9] in a line: Drug level in normal rhesus monkey parietal cortex assessed as standard uptake value at 96.3 MBq, iv after 37.5 mins by microPET. The conditions noted are these: in vivo, 0.625 h.
Data set [10] in a line: Drug level in normal rhesus monkey pons assessed as standard uptake value at 96.3 MBq, iv after 27.5 mins by microPET. The settings on record: in vivo.
Data set [11] can be described thus: Drug level in normal rhesus monkey thalamus assessed as standard uptake value at 96.3 MBq, iv after 65 mins by microPET. The settings on record: in vivo.
Data set [12] is described as follows: Drug level in normal rhesus monkey thalamus assessed as standard uptake value at 96.3 MBq, iv after 135 mins by microPET. The conditions noted are these: in vivo, 2.25 h.
A short description of data set [13]: Drug level in normal rhesus monkey thalamus assessed as standard uptake value at 96.3 MBq, iv after 165 mins by microPET. The conditions noted are these: in vivo, 2.75 h.
Data set [14] can be described thus: Drug level in normal rhesus monkey cerebellum assessed as standard uptake value at 96.3 MBq, iv after 4.5 mins by microPET. The settings on record: in vivo, 0.075 h. Summed up: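 One normal rhesus monkey, each tracer given iv via the vena saphena (81.2, 96.3 or 109.4 MBq), with 1 day between tracer injections. Dynamic brain μPET over 180 min used frames of 5 × 60 s, 5 × 120 s, 9 × 300 s and 12 × 600 s. Images were reconstructed by filtered back projection with a RAMP filter. Regional time-activity curves were expressed as SUV.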

A short description of data set [15]: Drug level in normal rhesus monkey pons assessed as standard uptake value at 96.3 MBq, iv after 57.5 mins by microPET. The conditions noted are these: in vivo.
The nature of data set [16]: Drug level in normal rhesus monkey pons assessed as standard uptake value at 96.3 MBq, iv after 85 mins by microPET. The conditions noted are these: in vivo.
Data set [17] can be described thus: Drug level in normal rhesus monkey white matter assessed as standard uptake value at 96.3 MBq, iv after 47.5 mins by microPET. The conditions noted are these: in vivo.
The nature of data set [18]: Drug level in normal rhesus monkey pons assessed as standard uptake value at 109.4 MBq, iv after 0.875 mins by microPET. The settings on record: in vivo, 52 s.
Data set [19] is described as follows: Drug level in normal rhesus monkey cerebellum assessed as standard uptake value at 109.4 MBq, iv after 27.5 mins by microPET. The settings on record: in vivo. In outline:
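Single normal rhesus monkey; each tracer given iv via the vena saphena, with 1 day between tracer injections. Dynamic μPET ran 180 min (5×60 s, 5×120 s, 9×300 s, 12×600 s). Images were reconstructed by filtered back projection with a RAMP filter. Regional time-activity curves were expressed as SUV.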

The nature of data set [20]: Drug level in normal rhesus monkey cerebellum assessed as standard uptake value at 109.4 MBq, iv after 32.5 mins by microPET. The conditions noted are these: in vivo. Summed up: (§1)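 One normal rhesus monkey received each tracer via the vena saphena, with 1 day between injections. Dynamic μPET ran 180 min for 18F tracers (5×60 s, 5×120 s, 9×300 s, 12×600 s) and 90 min for the 11C tracer (5×60 s, 5×120 s, 9×300 s, 3×600 s). Filtered back-projection reconstruction (RAMP filter) was used. Time-activity curves were drawn to give regional SUV.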

A short description of data set [21]: Drug level in normal rhesus monkey frontal cortex assessed as standard uptake value at 109.4 MBq, iv after 81 mins by microPET. The conditions noted are these: in vivo, 1.35 h.
A short description of data set [22]: Drug level in normal rhesus monkey thalamus assessed as standard uptake value at 109.4 MBq, iv after 42.5 mins by microPET. The settings on record: in vivo.
Data set [23] in a line: Drug level in normal rhesus monkey cerebellum assessed as standard uptake value at 109.4 MBq, iv after 0.625 mins by microPET. The settings on record: in vivo, 38 s.
The nature of data set [24]: Drug level in normal rhesus monkey frontal cortex assessed as standard uptake value at 109.4 MBq, iv after 129 mins by microPET. The conditions noted are these: in vivo, 2.15 h.
The nature of data set [25]: Drug level in normal rhesus monkey white matter assessed as standard uptake value at 109.4 MBq, iv after 3.5 mins by microPET. The settings on record: in vivo.
Data set [26] is described as follows: Drug level in normal rhesus monkey white matter assessed as standard uptake value at 109.4 MBq, iv after 27.5 mins by microPET. The settings on record: in vivo.
The nature of data set [27]: Drug level in normal rhesus monkey white matter assessed as standard uptake value at 109.4 MBq, iv after 47.5 mins by microPET. The settings on record: in vivo.
A short description of data set [28]: Drug level in normal rhesus monkey parietal cortex assessed as standard uptake value at 109.4 MBq, iv after 42.5 mins by microPET. The conditions noted are these: in vivo.
Data set [29] in a line: Drug level in normal rhesus monkey cerebellum assessed as standard uptake value at 152.9 MBq, iv after 12 mins by microPET. The conditions noted are these: in vivo, 0.2 h. In outline:
as §1

Data set [30] in a line: Drug level in normal rhesus monkey cerebellum assessed as standard uptake value at 152.9 MBq, iv after 27.5 mins by microPET. The settings on record: in vivo. Summed up:
(§2)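 Single normal rhesus monkey; tracer given iv via the vena saphena, 1 day apart from the other tracer injections. Dynamic μPET ran 90 min (5×60 s, 5×120 s, 9×300 s, 3×600 s). Images were reconstructed by filtered back projection with a RAMP filter. Regional time-activity curves were expressed as SUV.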

A short description of data set [31]: Drug level in normal rhesus monkey frontal cortex assessed as standard uptake value at 152.9 MBq, iv after 8 mins by microPET. The settings on record: in vivo. In outline: as §2
Data set [32] in a line: Drug level in normal rhesus monkey frontal cortex assessed as standard uptake value at 152.9 MBq, iv after 14 mins by microPET. The conditions noted are these: in vivo. Summed up:
as §2

The nature of data set [33]: Drug level in normal rhesus monkey frontal cortex assessed as standard uptake value at 152.9 MBq, iv after 57.5 mins by microPET. The conditions noted are these: in vivo. Summed up:
as §2

Data set [34] is described as follows: Drug level in normal rhesus monkey white matter assessed as standard uptake value at 152.9 MBq, iv after 17.5 mins by microPET. The settings on record: in vivo.
The nature of data set [35]: Drug level in normal rhesus monkey thalamus assessed as standard uptake value at 152.9 MBq, iv after 2.5 mins by microPET. The conditions noted are these: in vivo.
A short description of data set [36]: Drug level in normal rhesus monkey parietal cortex assessed as standard uptake value at 152.9 MBq, iv after 42.5 mins by microPET. The conditions noted are these: in vivo.

Here are results for 4 molecules from ChEMBL document CHEMBL1154674, “Synthesis and evaluation of three 18F-labeled aminophenylbenzothiazoles as amyloid imaging agents” (J Med Chem, 2009).

For `CNc1ccc2nc(-c3ccc([18F])cc3)sc2c1`, the SUV came to 5.089 in data set [1]; 4.252 in [2]; 4.972 in data set [3]; 4.798 in data set [4]; 3.863 in [5]; 3.871 in data set [6]. In addition, the SUV in [7] is recorded as 4.684; in data set [8], 5.004.

For the molecule `CN(C)c1ccc2nc(-c3ccc([18F])cc3)sc2c1`, the SUV in [9] is 1.84; in data set [10] it was 1.61; in data set [11] it was 2.21; in [12] it was 1.97; in [13] it was 1.86; in data set [14], 1.63. Also, the SUV in data set [15] was determined as 1.95; in data set [16], 2.06; in data set [17], 1.37.

As to `Nc1ccc2nc(-c3ccc([18F])cc3)sc2c1`, the SUV is on record as 1.85 in data set [18]; 4.16 in data set [19]; 4.03 in [20]; 4.41 in data set [21]; 5.55 in data set [22]; 2.19 in data set [23]. Also, the SUV in [24] came to 4.06; in [25] it was 2.22; in data set [26], 3.2; in data set [27], 3.53; in data set [28], 4.54.

`[11CH3]Nc1ccc(-c2nc3ccc(O)cc3s2)cc1` [PITTSBURGH COMPOUND B]: the SUV in [29] is recorded as 2.252; in data set [30] it was 1.258; in [31], 2.29; in data set [32] it was 1.904; in [33] it was 0.692; in data set [34], 1.328. In addition, the results for the SUV in data set [35] and in data set [36] were 1.195 and 0.906, respectively.
